Experimental data as given in ChEMBL document CHEMBL3784970, “Synthesis and molecular docking of N'-arylidene-5-(4-chlorophenyl)-1-(3,4-dichlorophenyl)-4-methyl-1H-pyrazole-3-carbohydrazides as novel hypoglycemic and antioxidant dual agents” (Bioorg Med Chem, 2016).
Calls of active or inactive are those of the source. No cut-off for these calls is given here.

Legend:
Rattus norvegicus [1] = assay: Antidiabetic activity in streptozotocin/nicotinamide-induced Wistar rat model of diabetes assessed as plasma glucose reduction at 50 mg/kg, ig measured at 1 to 7 hrs post dose by glucometric analysis; type: functional, organism-based
Rattus norvegicus [2] = assay: Antidiabetic activity in streptozotocin/nicotinamide-induced Wistar rat model of diabetes assessed as plasma glucose variation at 50 mg/kg, ig measured at 1 hr post dose by glucometric analysis (reference value: 17 +/- 8%); type: functional
Rattus norvegicus [3] = assay: Antidiabetic activity in streptozotocin/nicotinamide-induced Wistar rat model of diabetes assessed as plasma glucose variation at 50 mg/kg, ig measured at 5 hrs post dose by glucometric analysis (reference value: -2 +/- 6%); type: functional
Rattus norvegicus [4] = assay: Antidiabetic activity in streptozotocin/nicotinamide-induced Wistar rat model of diabetes assessed as plasma glucose variation at 50 mg/kg, ig measured at 3 hrs post dose by glucometric analysis (reference value: -13 +/- 10%); type: functional
Rattus norvegicus [5] = assay: Antidiabetic activity in streptozotocin/nicotinamide-induced Wistar rat model of diabetes assessed as plasma glucose variation at 50 mg/kg, ig measured at 7 hrs post dose by glucometric analysis (reference value: -5 +/- 8%); type: functional
[6] = Antioxidant activity assessed as DPPH radical scavenging activity incubated for 20 mins; type: physicochemical
How it was run: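 DPPH (100 μM in ethanol) was mixed with sample at different concentrations and incubated 20 min at room temperature in the dark, then A517 was read. % scavenging was calculated against a water control. IC was reported as mean ± SEM, n = 3.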

[7] = Antioxidant activity assessed as DPPH radical scavenging activity at 1 uM incubated for 20 mins; type: physicochemical
[8] = Antioxidant activity assessed as DPPH radical scavenging activity at 10 uM incubated for 20 mins; type: physicochemical
[9] = Antioxidant activity assessed as DPPH radical scavenging activity at 100 uM incubated for 20 mins; type: physicochemical

For `COc1cc(/C=N/NC(=O)c2nn(-c3ccc(Cl)c(Cl)c3)c(-c3ccc(Cl)cc3)c2C)ccc1O`, the Activity (Rattus norvegicus [1]) was “Active”.

In the case of `Cc1c(C(=O)NN2CCCCC2)nn(-c2ccc(Cl)cc2Cl)c1-c1ccc(Cl)cc1` [RIMONABANT], the Activity (Rattus norvegicus [2]) is reported as -30%, the Activity (Rattus norvegicus [3]) is reported as -30% and the Activity (Rattus norvegicus [4]) is reported as -21%. It also gave an Activity (Rattus norvegicus [5]) of -39%.

In the case of `Cc1c(C)c2c(c(C)c1O)CC[C@@](C)(CCC[C@H](C)CCC[C@H](C)CCCC(C)C)O2` [ALPHA-TOCOPHEROL], the IC50 [6] is reported as 10.9 µM.

With `COc1cc(/C=C/C(=O)O)ccc1O` [FERULATE] the Activity [7] was 3.06%, the IC50 [6] was 47.7 µM and the Activity [8] was 14.52%. It also gave an Activity [9] of 78.73%.

Work on `COc1ccc(Cl)cc1C(=O)NCCc1ccc(S(=O)(=O)NC(=O)NC2CCCCC2)cc1` [GLYBURIDE] yielded an Activity (Rattus norvegicus [2]) of -4%, an Activity (Rattus norvegicus [3]) of -31% and an Activity (Rattus norvegicus [4]) of -31%. It also gave an Activity (Rattus norvegicus [5]) of -31%.

For `COc1cc(/C=C/C(=O)O)cc(OC)c1O` [SINAPINATE], the Activity [7] was 2.65%, the IC50 [6] was 35.8 µM and the Activity [8] was 23.29%. For the same compound, the Activity [9] was 90.61%.

Work on `O=c1c(O)c(-c2ccc(O)c(O)c2)oc2cc(O)cc(O)c12` [QUERCETIN] yielded an IC50 [6] of 31.7 µM.
